Experimental data taken from ChEMBL document CHEMBL4706578, “New one-pot synthesis of anti-tuberculosis compounds inspired on isoniazid” (Eur J Med Chem, 2020).
Converted amounts (≈) assume the structure as drawn.

Experiments:
[1] = system: Mycobacterium tuberculosis; assay: Antimycobacterial activity against Mycobacterium tuberculosis InhA-OE strain assessed as inhibition of microbial growth at 20 uM incubated for 5 days by serial microdilution based colorimetric assay; assay type: functional; settings: 120 h, time 5 day
[2] = system: Mycobacterium tuberculosis; assay: Antitubercular activity against Mycobacterium tuberculosis H37Rv assessed as inhibition of microbial growth incubated by measuring turbidity for 5 days by serial microdilution based colorimetric assay; assay type: functional; settings: 120 h, dose 20 µM, time 5 day
Summary of the method: (§1)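 Strains grown in Middlebrook 7H9 with ADS (BSA, dextrose, NaCl) and 1% glycerol. Compounds from 40 mM DMSO stocks were two-fold serially diluted in plate broth. Inoculum was a 1/25 dilution of a mid-log culture at McFarland 1.0, about 10⁶ CFU/well. Plates sealed and held 5 days at 37 °C. MIC is the lowest concentration with no visible turbidity. Rifampicin was the control drug.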

[3] = Cytotoxicity against African green monkey Vero E6 cells assessed as reduction in cell viability incubated for 48 hrs by neutral red assay; assay type: cell-based; settings: Chlorocebus aethiops
Summary of the method: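 Vero kidney […] were seeded at 25,000 cells/well and allowed 24 h before compound was added, then incubated 48 h. Viable cells were read by neutral red uptake. IC50 was taken from log plots of growth inhibition versus concentration. Doxorubicin was the positive control and DMSO the vehicle control.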

[4] = Selectivity index, ratio of CC50 for african green monkey Vero cells to MIC for Mycobacterium tuberculosis H37Rv; assay type: toxicity; settings: read-out: Selectivity Index
[5] = system: Mycobacterium tuberculosis; assay: Antitubercular activity against Mycobacterium tuberculosis H37Rv under aerobic condition; assay type: functional
[6] = system: Mycobacterium tuberculosis; assay: Antitubercular activity against Mycobacterium tuberculosis H37Rv; assay type: functional; summary of the method: as §1
[7] = system: Mycobacterium tuberculosis; assay: Antitubercular activity against Mycobacterium tuberculosis H37Rv under anerobic condition; assay type: functional

| SMILES | MIC [2] | also measured |
| --- | --- | --- |
| COC(=O)/C=C/N(/N=C/C=C(C)C)S(=O)(=O)c1ccc(C)cc1 | 5 µM | MIC [1]: 10 µM |
| COC(=O)/C=C/N(/N=C/c1ccccc1OC)S(=O)(=O)c1ccc(C)cc1 | 1.25 µM | IC50 [3]: > 12.2 µM; MIC [1]: 5 µM; selectivity ratio [4]: 9.76 |
| COC(=O)/C=C\N(/N=C/C1=CC2CC(C1)C2(C)C)S(=O)(=O)c1ccc(C)cc1 (stereo not drawn) | > 20 µM |  |
| C/C=C/C=C/C=N/N(/C=C\C(=O)OC)S(=O)(=O)c1ccc(C)cc1 | 20 µM |  |
| Cc1cc(C)nc(NNC(=O)c2ccccn2)n1 |  | IC90 [5]: 1.51 µg/mL (≈ 6.21 µM); MIC [6]: 6.08 µg/mL (≈ 25 µM); IC90 [7]: 2.02 µg/mL (≈ 8.3 µM) |
| COC(=O)/C=C/N(/N=C/c1ccc([N+](=O)[O-])cc1)S(=O)(=O)c1ccc(C)cc1 | > 20 µM |  |
| COC(=O)/C=C\N(/N=C/C1=CCCCC1)S(=O)(=O)c1ccc(C)cc1 | > 20 µM |  |
| COC(=O)/C=C/N(/N=C/c1ccc(OC)c(OC)c1)S(=O)(=O)c1ccc(C)cc1 | > 20 µM |  |
| COC(=O)/C=C/N(/N=C/c1ccc(-c2ccccc2)cc1)S(=O)(=O)c1ccc(C)cc1 | > 20 µM |  |
| COC(=O)/C=C/N(/N=C/C1=CCCCC1)S(=O)(=O)c1ccc(C)cc1 | 10 µM |  |
| COC(=O)/C=C/N(/N=C/c1ccccc1)S(=O)(=O)c1ccc(C)cc1 | 1.25 µM | IC50 [3]: > 13.3 µM; MIC [1]: 2.5 µM; selectivity ratio [4]: 10.6 |
| COC(=O)/C=C/N(/N=C/c1ccccc1C(F)(F)F)S(=O)(=O)c1ccc(C)cc1 | 20 µM |  |
| C/C=C/C=C/C=N/N(/C=C/C(=O)OC)S(=O)(=O)c1ccc(C)cc1 | 5 µM | MIC [1]: 10 µM |
| COC(=O)/C=C/N(/N=C/c1ccc[nH]1)S(=O)(=O)c1ccc(C)cc1 | > 20 µM |  |
| COC(=O)/C=C\N(/N=C/c1ccc([N+](=O)[O-])cc1)S(=O)(=O)c1ccc(C)cc1 | > 20 µM |  |
| COC(=O)/C=C/N(/N=C/C=C/c1ccc(OC)cc1)S(=O)(=O)c1ccc(C)cc1 | 10 µM |  |
| COC(=O)/C=C\N(/N=C/c1ccccc1)S(=O)(=O)c1ccc(C)cc1 | 20 µM |  |

| SMILES | MIC [2] | also measured |
| --- | --- | --- |
| COC(=O)/C=C\N(/N=C/c1ccc(OC)c(OC)c1)S(=O)(=O)c1ccc(C)cc1 | > 20 µM |  |
| O=C(N/N=C\c1ccco1)c1cc(C23CC4CC(CC(C4)C2)C3)c2ccccc2n1 |  | MIC [6]: 3.12 µg/mL (≈ 7.81 µM) |
| COC(=O)/C=C/N(/N=C/c1ccc2ccccc2c1)S(=O)(=O)c1ccc(C)cc1 | 1.25 µM | IC50 [3]: > 11.6 µM; MIC [1]: 2.5 µM; selectivity ratio [4]: 9.28 |
| COC(=O)/C=C\N(/N=C/C=C/c1ccc(OC)cc1)S(=O)(=O)c1ccc(C)cc1 | > 20 µM |  |
| COC(=O)/C=C\N(/N=C/c1ccc2ccccc2c1)S(=O)(=O)c1ccc(C)cc1 | 20 µM |  |
| COC(=O)/C=C\N(/N=C/c1ccc[nH]1)S(=O)(=O)c1ccc(C)cc1 | > 20 µM |  |
| COC(=O)/C=C/N(/N=C/C1=CC2CC(C1)C2(C)C)S(=O)(=O)c1ccc(C)cc1 (stereo not drawn) | > 20 µM |  |
| COC(=O)/C=C\N(/N=C/c1ccc(-c2ccccc2)cc1)S(=O)(=O)c1ccc(C)cc1 | > 20 µM |  |
| COC(=O)/C=C\N(/N=C/c1ccccc1C(F)(F)F)S(=O)(=O)c1ccc(C)cc1 | > 20 µM |  |
| COC(=O)/C=C\N(/N=C/c1ccc(Br)cc1)S(=O)(=O)c1ccc(C)cc1 | > 20 µM |  |
| COC(=O)/C=C/N(/N=C/c1ccc(Br)cc1)S(=O)(=O)c1ccc(C)cc1 | > 20 µM |  |
| COC(=O)/C=C\N(/N=C/c1ccco1)S(=O)(=O)c1ccc(C)cc1 | 20 µM |  |
| COC(=O)/C=C/N(/N=C/c1ccco1)S(=O)(=O)c1ccc(C)cc1 | 5 µM | MIC [1]: 10 µM |
| COC(=O)/C=C\N(/N=C/c1ccccc1OC)S(=O)(=O)c1ccc(C)cc1 | > 20 µM |  |
| NNC(=O)c1ccncc1 [ISONIAZID] | 0.36 µM | MIC [1]: > 7.3 µM |
| CO[C@H]1/C=C/O[C@@]2(C)Oc3c(C)c(O)c4c(O)c(c(/C=N/N5CCN(C)CC5)c(O)c4c3C2=O)NC(=O)/C(C)=C\C=C\[C@H](C)[C@H](O)[C@@H](C)[C@@H](O)[C@@H](C)[C@H](OC(C)=O)[C@@H]1C [RIFAMPIN] | 0.3 µM |  |
